Source: ChEMBL document CHEMBL1141070, “Synthesis and biological activity of flurbiprofen analogues as selective inhibitors of beta-amyloid(1)(-)(42) secretion” (J Med Chem, 2005)
Values belong to the compound of their own block, whether it stands above or below them.

How the values were obtained:
Caco-2 = test: Permeability in the Caco-2 cell; high absorption; type: ADME, cell-based; details: human
Summary of the method: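 Caco-2 monolayers on polycarbonate Transwell inserts, 2 h at 37 °C. Apical and basolateral solutions analysed by LC-MS/MS (SRM). Papp = Cb·Vb/(C0·A·t).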

[1] = Maximal concentration in rats after 2.5 mg/kg oral dose; type: ADME, organism-based; design: dose 2.5 mg/kg, route oral; details: rat, in vivo
[2] = Area under curve after administration to rats at a dose of 2.5 mg/kg orally; type: ADME, organism-based; design: dose 2.5 mg/kg, route oral; details: rat, in vivo, po
Cytochrome P450 2C9 = Cytochrome P450 2C9 (Homo sapiens, UniProt P11712); test: Interaction with human cytochrome P450 isoform 2C9 expressed in baculovirus-insect cells; type: ADME
Summary of the method: (§1)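 Microsomes from baculovirus-insect cells expressing human CYP1A2, 2C9, 2C19, 2D6 or 3A4. Compound serially diluted with an NADPH-regenerating mix (16.3 μM NADP+, 0.83 mM glucose-6-phosphate, 0.83 mM MgCl2, 0.4 U/mL G6PDH). Pre-warmed 10 min at 37 °C, then isoform-specific substrate added in 0.35 M potassium phosphate pH 7.4. Fluorometric read-out; IC50 by nonlinear regression.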

[3] = biological target: T1, Amyloid-beta precursor protein (Homo sapiens, UniProt P05067); test: Inhibitory concentration against beta-amyloid-42 (Abeta42) secretion was evaluated in human neuroglioma cells (H4-APP695NL); type: functional, cell-based
Summary of the method: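 H4-APP695NL human neuroglioma cells (APP695 Swedish K595N/M596L) seeded at 2 × 10^5/well and grown 24 h to confluence. Increasing compound concentrations added overnight; DMSO 1% as vehicle. Supernatant Aβ42 or Aβ40 measured by electrochemiluminescence immunoassay: biotinylated 4G8 plus C-terminus-specific rabbit antibodies, captured on streptavidin beads.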
Target sequence in this assay (P05067 18-770 limits assumed): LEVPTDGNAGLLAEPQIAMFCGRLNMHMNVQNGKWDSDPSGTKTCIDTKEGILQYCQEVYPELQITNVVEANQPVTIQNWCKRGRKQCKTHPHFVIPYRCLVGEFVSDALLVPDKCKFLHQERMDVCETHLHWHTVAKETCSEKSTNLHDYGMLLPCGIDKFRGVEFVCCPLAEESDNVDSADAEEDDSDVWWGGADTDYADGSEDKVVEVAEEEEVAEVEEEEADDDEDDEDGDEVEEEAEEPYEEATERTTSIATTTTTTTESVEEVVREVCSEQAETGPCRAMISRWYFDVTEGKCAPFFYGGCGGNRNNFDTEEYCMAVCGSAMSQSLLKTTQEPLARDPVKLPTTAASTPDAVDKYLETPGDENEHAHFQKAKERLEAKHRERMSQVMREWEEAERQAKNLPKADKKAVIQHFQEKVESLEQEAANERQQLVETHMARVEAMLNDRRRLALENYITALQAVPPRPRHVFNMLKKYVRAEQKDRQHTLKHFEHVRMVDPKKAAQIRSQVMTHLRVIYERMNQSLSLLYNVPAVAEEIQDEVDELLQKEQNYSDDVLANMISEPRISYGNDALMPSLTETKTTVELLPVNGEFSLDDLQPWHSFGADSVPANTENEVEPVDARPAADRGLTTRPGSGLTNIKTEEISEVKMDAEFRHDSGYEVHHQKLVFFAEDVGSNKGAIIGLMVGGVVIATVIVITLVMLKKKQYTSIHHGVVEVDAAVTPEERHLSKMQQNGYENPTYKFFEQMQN

[4] = In vivo steady state metabolic clearance of the compound; details: rat
[5] = Absolute oral bioavailability after administration to rats at a dose of 2.5 mg/kg orally; details: rat, in vivo
[6] = Area under curve after administration to rats at a dose of 0.5 mg/kg intravenously; type: ADME, organism-based; design: dose 0.5 mg/kg, route intravenous; details: rat, in vivo, iv
[7] = biological target: T1, Amyloid-beta precursor protein; details: at 100 µM
Target sequence in this assay (P05067 whole entry): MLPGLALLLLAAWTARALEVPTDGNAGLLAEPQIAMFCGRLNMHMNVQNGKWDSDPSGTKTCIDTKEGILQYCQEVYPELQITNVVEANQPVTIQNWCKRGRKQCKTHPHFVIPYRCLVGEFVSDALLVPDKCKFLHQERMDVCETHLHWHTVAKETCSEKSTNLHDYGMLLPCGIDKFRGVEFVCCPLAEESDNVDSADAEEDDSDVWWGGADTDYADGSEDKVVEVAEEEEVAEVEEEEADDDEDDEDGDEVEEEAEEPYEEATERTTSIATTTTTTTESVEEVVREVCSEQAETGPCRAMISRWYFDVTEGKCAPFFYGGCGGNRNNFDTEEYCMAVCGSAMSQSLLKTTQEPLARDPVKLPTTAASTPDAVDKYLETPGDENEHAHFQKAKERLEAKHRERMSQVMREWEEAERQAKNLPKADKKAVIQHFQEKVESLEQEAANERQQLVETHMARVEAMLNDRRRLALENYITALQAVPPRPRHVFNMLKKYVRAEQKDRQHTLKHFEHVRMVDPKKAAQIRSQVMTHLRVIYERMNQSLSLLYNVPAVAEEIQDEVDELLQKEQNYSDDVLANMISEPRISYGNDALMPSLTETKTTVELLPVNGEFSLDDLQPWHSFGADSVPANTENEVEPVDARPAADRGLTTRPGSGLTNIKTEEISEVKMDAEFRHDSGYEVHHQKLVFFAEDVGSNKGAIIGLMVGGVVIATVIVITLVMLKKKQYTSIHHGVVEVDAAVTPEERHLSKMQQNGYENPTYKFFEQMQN

[8] = Maximal concentration in rats after 0.5 mg/kg intravenous dose; type: ADME, organism-based; design: dose 0.5 mg/kg, route intravenous; details: rat, in vivo
Cytochrome P450 2C19 = Cytochrome P450 2C19 (Homo sapiens, UniProt P33261); test: Interaction with human cytochrome P450 isoform 2C19 expressed in baculovirus-insect cells; type: ADME; summary of the method: as §1
[9] = Elimination phase half-life after administration to rats at a dose of 2.5 mg/kg orally; type: ADME, organism-based; design: dose 2.5 mg/kg, route oral; details: rat, in vivo, po
[10] = Total body clearance after administration to rats at a dose of 0.5 mg/kg intravenously; details: rat, in vivo, iv
[11] = biological target: T2, Prostaglandin G/H synthase 1 (Rattus norvegicus) (UniProt Q63921); test: Percent inhibition against cyclooxygenase-1 at 100 uM in rat blood
T2 sequence (whole entry): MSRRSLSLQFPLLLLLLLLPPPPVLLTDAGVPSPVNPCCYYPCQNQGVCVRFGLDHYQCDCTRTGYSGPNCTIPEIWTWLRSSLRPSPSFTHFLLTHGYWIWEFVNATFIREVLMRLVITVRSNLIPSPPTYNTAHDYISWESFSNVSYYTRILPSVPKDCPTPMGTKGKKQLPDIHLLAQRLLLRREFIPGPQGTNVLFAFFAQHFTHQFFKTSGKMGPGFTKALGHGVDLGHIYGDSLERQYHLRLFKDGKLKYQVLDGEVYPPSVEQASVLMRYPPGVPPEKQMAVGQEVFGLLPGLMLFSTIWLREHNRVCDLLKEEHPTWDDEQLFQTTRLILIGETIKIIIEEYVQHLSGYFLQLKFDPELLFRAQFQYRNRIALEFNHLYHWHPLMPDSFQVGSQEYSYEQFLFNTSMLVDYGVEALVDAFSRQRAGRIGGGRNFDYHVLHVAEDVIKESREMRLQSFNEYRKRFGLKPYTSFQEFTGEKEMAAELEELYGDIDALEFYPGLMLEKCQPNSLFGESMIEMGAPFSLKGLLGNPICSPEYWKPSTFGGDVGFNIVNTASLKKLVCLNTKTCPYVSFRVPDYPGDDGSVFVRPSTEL
Summary of the method: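 Fresh rat whole blood preincubated 1 h at 37 °C with compound (100 μM) or DMSO (0.3% final). Stimulated 30 min with A23187 calcium ionophore; plasma thromboxane B2 measured by radioimmunoassay.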

Cytochrome P450 3A4 [12] = biological target: T3, Cytochrome P450 3A4 (Homo sapiens, UniProt P08684); test: Inhibition of cytochrome P450 3A4 at 100 uM; activation observed; type: ADME
Summary of the method: (§2)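 Supersome microsomes from baculovirus-insect cells expressing human CYP1A2, 2C9, 2C19, 2D6 or 3A4 were used with isoform-specific fluorogenic substrates. Compounds were serially diluted with an NADP⁺/glucose-6-phosphate regenerating system in 0.35 M potassium phosphate, pH 7.4. Plates were prewarmed 10 min at 37 °C, reactions stopped with acetonitrile/Tris, and fluorescence read. IC50 was obtained by nonlinear regression.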

[13] = Area under curve after administration to rats at a dose of 0.2 mg/kg intravenously; type: ADME, organism-based; design: dose 0.2 mg/kg, route intravenous; details: rat, in vivo, iv
[14] = Time to achieve maximal concentration in rats after 0.5 mg/kg oral dose; type: ADME, organism-based; design: dose 0.5 mg/kg, route oral; details: rat, in vivo
[15] = Maximal concentration in rats after 0.2 mg/kg intravenous dose; type: ADME, organism-based; design: dose 0.2 mg/kg, route intravenous; details: rat, in vivo
[16] = Total body clearance after administration to rats at a dose of 0.2 mg/kg intravenously; type: ADME, organism-based; design: dose 0.2 mg/kg, route intravenous; details: rat, in vivo, iv
[17] = Maximal concentration in rats after 0.5 mg/kg oral dose; type: ADME, organism-based; design: dose 0.5 mg/kg, route oral; details: rat, in vivo
[18] = Time to achieve maximal concentration in rats after 0.2 mg/kg intravenous dose; type: ADME, organism-based; design: dose 0.2 mg/kg, route intravenous; details: rat, in vivo
[19] = Area under curve after administration to rats at a dose of 0.5 mg/kg orally; type: ADME, organism-based; design: dose 0.5 mg/kg, route oral; details: rat, in vivo, po
Cytochrome P450 2D6 = Cytochrome P450 2D6 (Homo sapiens, UniProt P10635); test: Interaction with human cytochrome P450 isoform 2D6 expressed in baculovirus-insect cells; type: ADME; summary of the method: as §2
Cytochrome P450 3A4 [20] = biological target: T3, Cytochrome P450 3A4; test: Interaction with human cytochrome P450 isoform 3A4 expressed in baculovirus-insect cells; type: ADME; summary of the method: as §2
Cytochrome P450 1A2 = biological target: T4, Cytochrome P450 1A2 (Homo sapiens, UniProt P05177); test: Interaction with human cytochrome P450 isoform 1A2 expressed in baculovirus-insect cells; type: ADME; summary of the method: as §2
T4 sequence (P05177 whole entry): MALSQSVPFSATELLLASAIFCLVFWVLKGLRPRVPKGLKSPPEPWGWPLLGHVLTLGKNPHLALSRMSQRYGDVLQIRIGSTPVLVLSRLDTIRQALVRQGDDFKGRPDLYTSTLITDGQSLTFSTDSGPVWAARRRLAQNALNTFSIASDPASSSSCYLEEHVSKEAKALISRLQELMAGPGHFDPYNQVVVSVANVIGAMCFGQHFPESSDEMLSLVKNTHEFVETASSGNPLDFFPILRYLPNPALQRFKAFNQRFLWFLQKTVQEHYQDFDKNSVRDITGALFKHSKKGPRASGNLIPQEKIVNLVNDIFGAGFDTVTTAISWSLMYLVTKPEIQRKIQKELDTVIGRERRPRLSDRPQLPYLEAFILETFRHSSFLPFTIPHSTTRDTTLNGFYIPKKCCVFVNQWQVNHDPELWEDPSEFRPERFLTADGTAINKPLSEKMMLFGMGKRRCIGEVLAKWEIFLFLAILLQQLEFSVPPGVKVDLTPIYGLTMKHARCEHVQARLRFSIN

Cytochrome P450 2C9, sequence (P11712 whole entry, canonical isoform): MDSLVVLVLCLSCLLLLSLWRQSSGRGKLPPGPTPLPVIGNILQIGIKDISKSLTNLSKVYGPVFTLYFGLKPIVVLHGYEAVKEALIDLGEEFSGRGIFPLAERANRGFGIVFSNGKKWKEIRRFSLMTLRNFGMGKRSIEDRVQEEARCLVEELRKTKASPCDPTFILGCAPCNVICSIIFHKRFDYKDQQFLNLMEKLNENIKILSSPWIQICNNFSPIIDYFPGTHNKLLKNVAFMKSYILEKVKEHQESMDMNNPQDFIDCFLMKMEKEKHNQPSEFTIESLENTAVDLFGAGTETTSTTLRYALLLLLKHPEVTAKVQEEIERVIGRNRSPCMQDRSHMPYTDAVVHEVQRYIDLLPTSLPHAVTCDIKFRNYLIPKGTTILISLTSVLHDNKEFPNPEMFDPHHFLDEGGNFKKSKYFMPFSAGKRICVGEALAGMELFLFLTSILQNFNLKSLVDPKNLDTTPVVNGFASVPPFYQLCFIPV
Cytochrome P450 2C19, sequence (P33261 whole entry, canonical isoform): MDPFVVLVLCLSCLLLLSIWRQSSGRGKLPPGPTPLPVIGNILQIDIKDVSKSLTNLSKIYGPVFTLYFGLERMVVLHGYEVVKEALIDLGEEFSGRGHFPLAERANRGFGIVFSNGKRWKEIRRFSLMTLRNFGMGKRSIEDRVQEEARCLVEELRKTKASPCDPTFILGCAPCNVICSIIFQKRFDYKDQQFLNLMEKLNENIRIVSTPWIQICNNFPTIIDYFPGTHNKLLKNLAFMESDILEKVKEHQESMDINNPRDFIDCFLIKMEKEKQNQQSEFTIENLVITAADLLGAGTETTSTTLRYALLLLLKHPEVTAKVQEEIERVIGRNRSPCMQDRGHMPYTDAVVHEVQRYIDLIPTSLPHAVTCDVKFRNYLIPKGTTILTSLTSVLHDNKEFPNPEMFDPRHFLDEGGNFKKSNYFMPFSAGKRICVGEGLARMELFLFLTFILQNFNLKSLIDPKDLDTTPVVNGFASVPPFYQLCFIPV
T3 sequence (P08684 whole entry, canonical isoform): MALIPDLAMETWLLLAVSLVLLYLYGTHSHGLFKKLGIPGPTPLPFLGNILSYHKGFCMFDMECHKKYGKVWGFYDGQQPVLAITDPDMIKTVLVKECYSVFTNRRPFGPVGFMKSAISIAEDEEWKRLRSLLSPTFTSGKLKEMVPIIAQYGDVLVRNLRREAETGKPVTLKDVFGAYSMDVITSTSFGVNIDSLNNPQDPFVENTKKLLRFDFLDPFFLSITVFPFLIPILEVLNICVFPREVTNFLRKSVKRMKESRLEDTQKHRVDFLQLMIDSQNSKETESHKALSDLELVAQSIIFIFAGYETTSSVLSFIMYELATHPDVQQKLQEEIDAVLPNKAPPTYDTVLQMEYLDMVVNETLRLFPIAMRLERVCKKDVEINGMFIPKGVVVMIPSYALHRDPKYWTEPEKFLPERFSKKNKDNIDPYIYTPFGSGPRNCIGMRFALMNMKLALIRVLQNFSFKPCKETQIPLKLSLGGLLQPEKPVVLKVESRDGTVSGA
Cytochrome P450 2D6, sequence (P10635 whole entry, canonical isoform): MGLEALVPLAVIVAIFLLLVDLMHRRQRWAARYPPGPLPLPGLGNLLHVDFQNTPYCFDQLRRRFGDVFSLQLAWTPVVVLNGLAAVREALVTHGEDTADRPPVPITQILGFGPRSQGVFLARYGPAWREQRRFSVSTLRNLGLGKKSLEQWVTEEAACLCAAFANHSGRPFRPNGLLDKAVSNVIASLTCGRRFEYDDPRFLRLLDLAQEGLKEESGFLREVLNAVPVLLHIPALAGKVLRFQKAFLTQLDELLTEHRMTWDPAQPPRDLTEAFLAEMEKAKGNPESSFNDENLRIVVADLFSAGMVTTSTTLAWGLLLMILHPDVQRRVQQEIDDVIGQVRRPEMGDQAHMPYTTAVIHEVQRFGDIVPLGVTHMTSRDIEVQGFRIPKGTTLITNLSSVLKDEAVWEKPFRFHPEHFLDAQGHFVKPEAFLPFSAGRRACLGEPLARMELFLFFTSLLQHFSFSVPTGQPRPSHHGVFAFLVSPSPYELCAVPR

- Absorption (Caco-2): High
- Cmax [1]: 16200 ng/mL
- AUC [2]: 435 µg/h/mL
- IC50 (Cytochrome P450 2C9): 38 µM
- IC50 [3]: 41 µM
- Clearance [4]: 1.5 mL/h
- bioavailability [5]: 50.2%
- AUC [6]: 173 µg/h/mL
- inhibition [7]: 79%
- Cmax [8]: 6100 ng/mL
- IC50 (Cytochrome P450 2C19): 25 µM
- T1/2 [9]: 20.7 h
- half-life [9]: 20.7 h
- Clearance [10]: 0.0483 mL/min/kg
- inhibition [11]: < 1%
Compound: O=C(O)C1(c2ccc(-c3ccc(Cl)c(Cl)c3)c(F)c2)CC1

- IC50 (Cytochrome P450 3A4 [12]): 59 µM
- inhibition [7]: 60%
- inhibition [11]: 12%
Compound: O=C(O)C1(c2ccc(-c3ccc(C4CCCCC4)cc3)c(F)c2)CC1

- AUC [13]: 11 µg/h/mL
- IC50 (Cytochrome P450 2C9): 17.7 µM
- Tmax [14]: 8 h
- IC50 [3]: 20 µM
- Cmax [15]: 600 ng/mL
- Clearance [16]: 0.313 mL/min/kg
- inhibition [7]: 70%
- Cmax [17]: 300 ng/mL
- Tmax [18]: 0.25 h
- AUC [19]: 6 µg/h/mL
Compound: O=C(O)C1(c2ccc(-c3ccc(OC4CCC(C(F)(F)F)CC4)cc3)c(F)c2)CC1 (stereo unspecified)

- IC50 (Cytochrome P450 2C9): 15 µM
- IC50 [3]: 11 µM
- Clearance [4]: 134 mL/h
- IC50 (Cytochrome P450 2D6): 30 µM
- inhibition [7]: 97%
- IC50 (Cytochrome P450 3A4 [20]): 27 µM
- IC50 (Cytochrome P450 2C19): 33 µM
- IC50 (Cytochrome P450 1A2): 26 µM
Compound: CC1(C)CC(Oc2ccc(-c3ccc(C4(C(=O)O)CC4)cc3F)cc2)CC(C)(C)C1
